High-throughput results: PubChem, Johns Hopkins Ion Channel Center
TRPC4 agonist – TRPC4 (mouse) channel activation; HEK293 TRPC4beta/mu-opioid, Fluo4 calcium fluorescence; stronger effect = higher value; Q9QUQ5; B-score at 10 µM; actives 0.49% (n = 310,000); AID 2237;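 active = B-score above 5 SD of library B-scores, and initial fluorescence ratio not above library mean plus 5 SD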;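 also: positive B-score marks a calcium rise read as TRPC4 activation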
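Test system: HEK293 cells stably co-expressing mouse TRPC4beta and mu-opioid receptor | Schedule: Fluo4 dye loading 45 min at room temperature, 110 s recording | Measured by: Kinetic Fluo4 calcium fluorescence, 5 s baseline at 1 Hz | Evaluation: B score of integrated ratio | Controls: Buffer (low) and maximal DAMGO (high)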
TRPC4 PAM – allosteric potentiators of mouse TRPC4 channel; B-score at 10 µM; Q9QUQ5; AID 2227; actives 0.42% (n = 310,000); HEK293 TRPC4beta/mu-opioid, DAMGO EC20, Fluo-4 Ca2+ flux; stronger effect = higher value;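 active = B-score of calcium response area above 5 SD of library B-scores, with initial fluorescence ratio within 5 SD of library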;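 also: B-score of integrated fluorescence ratio over time as area under calcium response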
TRPC6 act – activators of mouse TRPC6 channel; Q61143; HEK293-TRPC6 membrane potential dye fluorescence; stronger effect = higher value; B-score at 10 µM; actives 0.13% (n = 310,000);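 active = B-score of the integrated fluorescence ratio above library mean plus 3 SD, and starting fluorescence ratio within library mean plus 5 SD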;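 also: higher score means more depolarization so channel activation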
Target sequence (Q61143 whole entry, looked up): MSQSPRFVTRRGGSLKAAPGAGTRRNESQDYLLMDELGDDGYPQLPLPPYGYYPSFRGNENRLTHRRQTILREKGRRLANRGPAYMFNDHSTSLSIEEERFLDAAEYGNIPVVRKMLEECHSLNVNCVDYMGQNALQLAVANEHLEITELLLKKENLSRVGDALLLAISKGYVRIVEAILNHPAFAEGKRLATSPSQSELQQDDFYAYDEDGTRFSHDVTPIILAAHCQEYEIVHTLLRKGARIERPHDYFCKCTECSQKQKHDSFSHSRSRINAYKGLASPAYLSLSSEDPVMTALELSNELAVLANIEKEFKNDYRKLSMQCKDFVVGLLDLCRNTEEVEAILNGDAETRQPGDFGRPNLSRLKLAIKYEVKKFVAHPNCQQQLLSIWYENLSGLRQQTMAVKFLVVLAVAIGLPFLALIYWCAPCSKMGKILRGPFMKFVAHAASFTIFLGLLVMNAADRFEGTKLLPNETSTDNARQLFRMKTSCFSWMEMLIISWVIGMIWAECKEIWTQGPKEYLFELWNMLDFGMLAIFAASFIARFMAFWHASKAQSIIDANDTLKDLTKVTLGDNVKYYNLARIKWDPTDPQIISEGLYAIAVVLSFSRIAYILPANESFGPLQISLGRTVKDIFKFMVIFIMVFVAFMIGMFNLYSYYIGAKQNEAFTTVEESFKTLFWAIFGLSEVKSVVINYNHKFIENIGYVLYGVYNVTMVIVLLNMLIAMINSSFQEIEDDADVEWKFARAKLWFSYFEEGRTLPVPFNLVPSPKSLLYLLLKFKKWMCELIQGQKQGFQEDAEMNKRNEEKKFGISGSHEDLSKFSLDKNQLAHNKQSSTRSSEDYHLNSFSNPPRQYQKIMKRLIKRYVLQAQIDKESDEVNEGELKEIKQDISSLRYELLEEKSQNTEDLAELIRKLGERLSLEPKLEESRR
TRPC6 inh – blocks the mouse TRPC6 cation channel; actives 1.1% (n = 310,000); Q61143; AID 2553; HEK293-TRPC6, membrane potential dye, ACh-evoked depolarization; stronger effect = lower value; B-score at 10 µM;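 active = B-score under library mean minus 3 SD, initial fluorescence not abnormally high, positive integrated signal ratio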;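 also: B-score derived from integrated fluorescence ratio over the kinetic read; more negative B-score means stronger inhibition of depolarization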
TRPC4 inh – blocks the mouse TRPC4 cation channel; Q9QUQ5; AID 2247; B-score at 10 µM; actives 0.39% (n = 300,000); HEK293 TRPC4beta/mu-opioid, DAMGO-evoked Fluo4 calcium flux; stronger effect = lower value;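 active = B-score over 3 SD under the library average, no early fluorescence shift, positive overall ratio signal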
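System: stable TRPC4beta/mu-opioid receptor HEK293 cells; Dosing: single-point compound dosing; Measured by: Fluo4 Ca2+ flux fluorescence; Read-out basis: per-well B score of integrated baseline-normalized Fluo4 ratio.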
TRPC4 spec 2 – mouse TRPC4 off-target activity of TRPC6 inhibitors, second screen; shares compounds with TRPC6 inh; HEK293 TRPC4/MOR, membrane potential dye fluorescence; channel activated by saturating DAMGO dose; inhibition, % at 10 µM; actives 42% (n = 920); AID 2776;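 active = compounds whose fluorescence signal differed from control wells by over 3 SD, either direction, in both duplicate plates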
TRPC4 spec – mouse TRPC4 off-target activity of TRPC6 inhibitors | shares compounds with TRPC6 inh | activity change, negative = inhibition, % at 10 µM | HEK293 TRPC4/mu-opioid, membrane potential fluorescence | actives 61% (n = 920);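 active = rise or fall in signal beyond 3 SD of buffer-only wells in both replicate plates, either sign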;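 also: integrated kinetic ratio of fluorescence range over baseline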
HEK293 MPD ctr 2-1 – second counter-screen for TRPC6 inhibitors: parental HEK293 cells | shares compounds with TRPC6 inh | parental HEK293 membrane potential dye fluorescence; maximal acetylcholine challenge after compound addition | signal change vs control, % at 10 µM | actives 31% (n = 920);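 active = membrane potential signal moving either way by over 3 SD of the maximum-effect control, in both duplicate plates, meaning non-specific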
HEK293 MPD ctr-1 – checks TRPC6 inhibitor effects in parental HEK293 cells; shares compounds with TRPC6 inh; parental HEK293 membrane potential dye fluorescence; membrane potential signal change, % at 10 µM; actives 60% (n = 920);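 active = membrane potential signal shifting up or down by more than 3 SD of buffer-only wells, on both duplicate plates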
HEK293 MPD ctr-2 – counter-screen for TRPC6 modulators: effect in parental HEK293 cells. membrane potential dye fluorescence. AID 488924. actives 51% (n = 2,400). shares compounds with TRPC6 inh. membrane potential signal change, % at 10 µM;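 active = membrane potential signal moves up or down beyond 5 SD from buffer-only wells, on both duplicate plates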
HEK293 MPD ctr 2-2 – second counter-screen for TRPC6 modulators: effect in parental HEK293 cells | shares compounds with TRPC6 inh | membrane potential dye fluorescence; after compound, maximal acetylcholine stimulation | inhibition, % at 10 µM | actives 14% (n = 2,400);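 active = membrane potential signal drops by more than 5 SD from the mean control signal, in both duplicate plates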;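 also: plate controls were acetylcholine ECmax control wells for no effect and buffer only wells for full effect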
TRPC4 ctr mod – tests whether TRPC6 modulators also affect mouse TRPC4; HEK293 TRPC4/mu-opioid, membrane potential fluorescence; percent change from control (negative = decrease, positive = increase), % at 10 µM; actives 69% (n = 2,400); shares compounds with TRPC6 inh;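 active = membrane potential signal moved up or down beyond 5 SD of buffer control wells, in both duplicate plates, actives on both sides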;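 also: plate controls were assay buffer wells for no effect and DAMGO maximal-effect wells for full effect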
TRPC4 ctr inh 2 – mouse TRPC4 off-target activity of TRPC6 modulators, second screen. inhibition, % at 10 µM. actives 55% (n = 2,400). shares compounds with TRPC6 inh. HEK293 TRPC4/mu-opioid, membrane potential dye fluorescence; stimulated with maximal-effect DAMGO;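 active = drop in membrane potential signal beyond 5 SD of the control wells in both duplicate plates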;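 also: TRPC4 counter screen for TRPC6 hits run under conditions tuned for TRPC6 not TRPC4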
TRPC6 block conf – confirmation of mouse TRPC6 inhibitors; shares compounds with TRPC6 inh; HEK293-TRPC6, membrane potential dye, ACh-evoked depolarization; inhibition, % at 10 µM; actives 43% (n = 3,300); AID 488960;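 active = fluorescence ratio falls more than 5 SD below the full-stimulation control mean, in both duplicate runs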;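 also: integrated fluorescence ratio of peak minus minimum over baseline after agonist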
TRPC6 act conf – mouse TRPC6 activator confirmation. shares compounds with TRPC6 inh. HEK293-TRPC6 membrane potential dye fluorescence, FDSS. activation, % at 10 µM. actives 11% (n = 2,800). AID 488961;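 active = ratio signal rise beyond 5 SD above unstimulated control wells' mean, seen in both duplicate runs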;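 also: plate controls were buffer EC0 wells for no effect and acetylcholine ECmax response for full effect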
Starred values were filed as active, the others as inactive; i = inactive; . = no result given; + = active, no number. Sampled rows, rich in hits. Any-hit rate of the full collection: about 2.3%.

SMILES	TRPC4 agonist	TRPC4 PAM	TRPC6 act	TRPC6 inh	TRPC4 inh	HEK293 MPD ctr-2	HEK293 MPD ctr 2-2	TRPC4 ctr mod	TRPC4 ctr inh 2	TRPC6 block conf	TRPC6 act conf	others
CN(C(=O)COC(=O)c1ccccc1OCc1ccc(Cl)cc1)c1c(N)n(Cc2ccccc2)c(=O)[nH]c1=O	i	i	i	i	i	.	.	.	.	.	.
Cc1ccc2nc(NC(=O)CN3C(=O)NC4(CCCCC4)C3=O)sc2c1	i	i	i	i	i	.	.	.	.	.	.
CN(C)CCNS(=O)(=O)c1ccc(N2CCN(c3ccc(F)cc3)CC2)c([N+](=O)[O-])c1	i	i	i	-7.01*	i	.	.	.	.	51.8%*	i	TRPC4 spec 2=40.5%*;TRPC4 spec=-14.2%*;HEK293 MPD ctr 2-1=i;HEK293 MPD ctr-1=-278.0%*
COC(=O)C1Cc2ccccc2CN1S(=O)(=O)c1ccc(F)cc1 (stereo unspecified)	i	i	i	i	i	.	.	.	.	.	.
COc1ccc2c(c1)c(C(C)=O)c(C)n2CCc1ccccc1	i	i	i	i	i	.	.	.	.	.	.
CCN(CC)CCSc1nnc(Nc2ccccc2)n1-c1ccccc1	i	i	i	-7.76*	i	.	.	.	.	i	i	TRPC4 spec 2=i;TRPC4 spec=2.4%*;HEK293 MPD ctr 2-1=i;HEK293 MPD ctr-1=3.4%*
CCN(CC)CCCN(C(=O)c1ccccc1C)c1nc(-c2ccc(OC)cc2)cs1	i	i	i	i	i	.	.	.	.	.	.
Cc1cc(NC(=O)COC(=O)CCNS(=O)(=O)c2ccccc2)n(-c2ccccc2)n1	i	i	i	i	i	.	.	.	.	.	.
Cc1cccc(NC(=O)CNC(=O)c2cccc(-n3cccc3)c2)c1C	i	i	i	i	i	.	.	.	.	.	.
CCCNC(=O)c1c[nH]c2ccc(S(=O)(=O)N(C)c3ccc(OCC)cc3)cc2c1=O	i	i	i	i	i	.	.	.	.	.	.
Cc1nonc1NC(=O)CSc1ccccn1	i	i	i	-5.66*	i	i	i	i	i	i	i
Cc1ccc(Cn2c(=N)n(CC(O)c3ccco3)c3ccccc32)cc1 (stereo unspecified)	i	i	i	-5.63*	-8*	178.0%*	i	33.0%*	87.5%*	54.5%*	.
CCOC(=O)c1cnc2c(C(F)(F)F)cccc2c1NCCCN1CCOCC1	i	i	i	-7.15*	i	-185.0%*	i	-34.5%*	51.5%*	i	i
CC(C)Cc1ccc(CN2CCCC(NC(=O)CCN3CCCO3)C2)cc1 (stereo unspecified)	i	i	i	i	i	.	.	.	.	.	.
C#CCn1cnc2c(oc3ccccc32)c1=O	i	i	i	-5.03*	i	i	i	i	i	i	i
CC(C)(C)c1ccc(OCCCNC2CCCC2)cc1	i	i	i	-5.82*	i	209.0%*	62.0%*	47.0%*	40.0%*	66.5%*	.
Cc1ccc(C2N(c3ccccc3)C(=S)N3CCCN23)cc1 (stereo unspecified)	i	i	i	-7.51*	i	.	.	.	.	69.8%*	i	TRPC4 spec 2=i;TRPC4 spec=i;HEK293 MPD ctr 2-1=i;HEK293 MPD ctr-1=i
CCCCNC(=S)Nc1ccc2nc3n(c(=O)c2c1)CCCCC3	i	i	i	i	i	.	.	.	.	.	.
CCOc1cc(Cl)c(S(=O)(=O)NCCCn2ccnc2)cc1Cl	i	i	i	i	i	.	.	.	.	.	.
Cc1cc(OC(=O)c2cccc(F)c2)c([N+](=O)[O-])c(=O)[nH]1	i	i	i	i	i	.	.	.	.	.	.
CN1c2cccc3cccc(c23)N(C)C1(C)C	i	i	i	i	i	.	.	.	.	.	.
CC1(C)SC2c3ccccc3C(=O)N2[C@@H]1C(=O)NCCCN1CCOCC1 (stereo partly specified)	i	i	i	-5.13*	i	i	i	11.0%*	i	i	.
CCOC(=O)COc1c(OC)cc(Cl)cc1C1NC(=O)NC(C)=C1C(C)=O (stereo unspecified)	i	i	i	i	i	.	.	.	.	.	.
NC(=O)C[n+]1cccc(CNC(=O)c2ccc(OC(F)F)cc2)c1	i	i	i	i	i	.	.	.	.	.	.
O=C(COc1ccc([N+](=O)[O-])cc1)Nc1ccncc1	i	i	i	-5.21*	i	-134.0%*	i	-28.5%*	32.5%*	37.0%*	i
CCn1ccnc1CNC(=O)c1ccc(OC2CCN(C(=O)COC)CC2)cc1	i	i	i	i	i	.	.	.	.	.	.
CC1=NN(c2ccccc2)C(=O)/C1=C/c1cn(C)c2ccccc12	i	i	i	-5.39*	i	i	i	-11.5%*	40.5%*	i	i
CCc1nc(Nc2ccncc2)c2oc3ccccc3c2n1	i	i	i	-5.66*	i	i	75.5%*	-8.0%*	i	i	i
CN1CCN(NC(=O)CN2C(=O)/C(=C/c3ccccc3Cl)SC2=S)CC1	i	i	i	-8.32*	i	.	.	.	.	61.2%*	i	TRPC4 spec 2=63.5%*;TRPC4 spec=i;HEK293 MPD ctr 2-1=i;HEK293 MPD ctr-1=-130.5%*
